Measurements reported in ChEMBL document CHEMBL5678798 (Clin Cancer Res, 2009).
Active and inactive are the calls of the source. No cut-off for these calls is given here.

Columns and labels:
[1] = Inhibition of mouse YAK3
[2] = target: Serine/threonine-protein kinase PAK 3 (Homo sapiens, UniProt O75914); assay: Inhibition of C-terminal His6-tagged recombinant human full-length PAK3 expressed in baculovirus infected Sf21 cells by filter binding assay
[3] = target: Insulin receptor (Mus musculus) (UniProt P15208); settings: CD-1, dose 30.0 mg/kg, route po, time 21.0 day
[4] = target: Death-associated protein kinase 2 (Homo sapiens) (UniProt Q9UIK4); assay: Inhibition of N-terminal GST-tagged recombinant human full length DAPK2 expressed in baculovirus infected Sf21 cells at 3 uM by filter binding assay relative to control
Summary of the method: (§1)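 Outsourced single-concentration screen in a commercial panel of 233 protein kinases, run as radiometric filter-binding activity assays. Test agent was tested at 0.3 or 3 µmol/L, as given in each line, from a 10 mmol/L DMSO stock. Activity is expressed as percent inhibition relative to control.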

[5] = target: Serine/threonine-protein kinase pim-3 (Homo sapiens) (UniProt Q86V86); assay: Inhibition of N-terminal 6His-tagged recombinant human Pim-3 expressed in baculovirus infected Sf21 cells at 0.3 uM by filter binding assay relative to control; summary of the method: as §1
[6] = Inhibition of p70S6K (unknown origin); set-up: species or system Homo sapiens
[7] = system: MCF7; assay: Induction of cell cycle arrest in human MCF7 cells assessed as cells accumulation at S phase at 1 umol/L incubated for 48 hrs by propidium iodide staining based flow cytometric analysis (reference value: 10%); assay type: functional; settings: dose 1 µmol/L, at 1 µM
Summary of the method: (§2)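 COLO 205, MCF-7 or NCI-H929 cells seeded in 96-well plates overnight at 37°C, then exposed to DMSO or increasing compound concentrations for 24 or 48 h. Fixed and stained with propidium iodide (Vindelov method), then analysed by flow cytometry for sub-G1, G1, S and G2-M fractions. Experiment repeated twice.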

[8] = target: Protein kinase C theta type (Homo sapiens, UniProt Q04759); assay: Inhibition of PKCtheta (unknown origin)
[9] = target: Macrophage colony-stimulating factor 1 receptor (Homo sapiens) (UniProt P07333); assay: Inhibition of N-terminal His6-tagged recombinant human Fms (538 to end residues) expressed in baculovirus infected Sf21 cells at 0.3 uM by filter binding assay relative to control
[10] = target: Protein-tyrosine kinase 2-beta (Homo sapiens) (UniProt Q14289); assay: Inhibition of N-Terminal His6-tagged recombinant full-length human Pyk2 expressed in baculovirus infected Sf21 cells at 3 uM by filter binding assay relative to control
Summary of the method: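 KinaseProfiler panel of 233 kinases: radiometric filter-binding activity assays with compound at 0.3 or 3 µmol/L. Read-out is percent inhibition.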

[11] = system: MCF7; assay: Induction of cell cycle arrest in human MCF7 cells assessed as decrease in cells accumulation at S phase at 0.03 to 10 uM incubated for 24 to 48 hrs by propidium iodide staining based flow cytometric analysis; assay type: functional; settings: dose 0.03-10 µM, time lower 24.0 hrs, time upper […]; summary of the method: as §2
[12] = target: Serine/threonine-protein kinase PLK2 (Homo sapiens) (UniProt Q9NYY3); assay: Inhibition of human Snk at 3 uM by filter binding assay relative to control
[13] = target: Tyrosine-protein kinase JAK2 (Homo sapiens, UniProt O60674); assay: Inhibition of JAK2 (unknown origin)
[14] = In vivo inhibition of IGF1R in mouse NIH-3T3/LISN cells xenografted in IGF1-stimulated nu/nu CD-1 mouse assessed as reduction in IGF1R phosphorylation at 3.5 umol/L blood compound concentration pretreated for 4 hrs followed by IGF1 stimulation and measured after 10 min by […] relative to control; assay type: functional; settings: dose 3.5 µmol/L; time 250 min; 4.167 h; at 3.5 µM
Summary of the method: (§3)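 Female nu/nu CD-1 mice, three per group, bearing ~500 mm3 tumors, given one oral dose of compound or vehicle. At 4 h, 10 µg hIGF-I i.v. via tail vein; saline controls. Tumor and blood taken 10 min later. Tumor lysates in RIPA captured on anti-IGF-IR plates and probed with europium anti-phosphotyrosine. Phospho/total IGF-IR expressed as % of ligand-stimulated control. Blood levels by LC-MS/MS.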

[15] = target: Tyrosine-protein kinase Yes (Homo sapiens) (UniProt P07947); assay: Inhibition of N-terminal His6 tagged recombinant full-length human Yes expressed in baculovirus infected Sf21 cells at 0.3 uM by filter binding assay relative to control; summary of the method: as §1
[16] = target: Tyrosine-protein kinase ABL1 (Homo sapiens, UniProt P00519); assay: Inhibition of N-terminal His6-tagged recombinant human Abl (27 to end residues) expressed in baculovirus infected Sf21 cells by filter binding assay
[17] = target: 3-phosphoinositide-dependent protein kinase 1 (Homo sapiens, UniProt O15530); assay: Inhibition of PDK1 (unknown origin)
[18] = target: Serine/threonine-protein kinase TAO2 (Homo sapiens) (UniProt Q9UL54); assay: Inhibition of N-terminal 6His-tagged recombinant human TAO2 expressed in Sf21 cells at 3 uM by filter binding assay relative to control; summary of the method: as §1
[19] = Toxicity in nu/nu CD-1 mouse implanted with mouse NIH-3T3/LISN cells assessed as reduction in body weight at 30 mg/kg, po for 21 days; assay type: organism-based; settings: in vivo, 504 h, time 21 day
[20] = species: Rattus norvegicus; assay: Inhibition of recombinant rat AMPK at 0.3 uM by filter binding assay relative to control
[21] = target: Serine/threonine-protein kinase TBK1 (Homo sapiens) (UniProt Q9UHD2); assay: Inhibition of N-terminal His6-tagged recombinant full-length human TBK1 expressed in baculovirus infected Sf21 cells at 0.3 uM by filter binding assay relative to control; summary of the method: as §1
[22] = target: Tyrosine-protein kinase receptor UFO (Homo sapiens) (UniProt P30530); assay: Inhibition of N-terminal His6-tagged recombinant human Axl (473 to end residues) expressed in Sf21 cells at 3 uM by filter binding assay relative to control
[23] = system: MDA-MB-468; assay: Antiproliferative activity against human MDA-MB-468 cells assessed as reduction in cell viability after 72 hrs by CellTiter-Glo assay; assay type: functional, cell-based; settings: MDA-MB-468, 72 h
Summary of the method: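 Cells seeded in 96-well plates, left overnight at 37°C, then exposed to a range of test concentrations for 72 h. Viability read by CellTiter-Glo luminescence; IC50 from four-parameter curve fit. Lines kept at 37°C, 5% CO2, in recommended growth medium.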

[24] = Inhibition of recombinant mouse N-terminal 6His-tagged full length P110alpha/full length mouse […] expressed in baculovirus infected Sf21 cells at 0.3 uM by filter binding assay relative to control; settings: condition cancer
[25] = target: Mitogen-activated protein kinase 9 (Homo sapiens, UniProt P45984); assay: Inhibition of JNK2 (unknown origin)
[26] = In vivo inhibition of IGF1R in mouse NIH-3T3/LISN cells implanted in IGF1-stimulated nu/nu CD-1 mouse assessed as reduction in IGF1R phosphorylation at 3 mg/kg, po pretreated for 4 hrs followed by IGF1 stimulation and measured after 10 min by […] relative to control; assay type: functional; settings: 4.167 h, time 250 min; summary of the method: as §3

Serine/threonine-protein kinase TAO2 (Homo sapiens), sequence (Q9UL54 whole entry): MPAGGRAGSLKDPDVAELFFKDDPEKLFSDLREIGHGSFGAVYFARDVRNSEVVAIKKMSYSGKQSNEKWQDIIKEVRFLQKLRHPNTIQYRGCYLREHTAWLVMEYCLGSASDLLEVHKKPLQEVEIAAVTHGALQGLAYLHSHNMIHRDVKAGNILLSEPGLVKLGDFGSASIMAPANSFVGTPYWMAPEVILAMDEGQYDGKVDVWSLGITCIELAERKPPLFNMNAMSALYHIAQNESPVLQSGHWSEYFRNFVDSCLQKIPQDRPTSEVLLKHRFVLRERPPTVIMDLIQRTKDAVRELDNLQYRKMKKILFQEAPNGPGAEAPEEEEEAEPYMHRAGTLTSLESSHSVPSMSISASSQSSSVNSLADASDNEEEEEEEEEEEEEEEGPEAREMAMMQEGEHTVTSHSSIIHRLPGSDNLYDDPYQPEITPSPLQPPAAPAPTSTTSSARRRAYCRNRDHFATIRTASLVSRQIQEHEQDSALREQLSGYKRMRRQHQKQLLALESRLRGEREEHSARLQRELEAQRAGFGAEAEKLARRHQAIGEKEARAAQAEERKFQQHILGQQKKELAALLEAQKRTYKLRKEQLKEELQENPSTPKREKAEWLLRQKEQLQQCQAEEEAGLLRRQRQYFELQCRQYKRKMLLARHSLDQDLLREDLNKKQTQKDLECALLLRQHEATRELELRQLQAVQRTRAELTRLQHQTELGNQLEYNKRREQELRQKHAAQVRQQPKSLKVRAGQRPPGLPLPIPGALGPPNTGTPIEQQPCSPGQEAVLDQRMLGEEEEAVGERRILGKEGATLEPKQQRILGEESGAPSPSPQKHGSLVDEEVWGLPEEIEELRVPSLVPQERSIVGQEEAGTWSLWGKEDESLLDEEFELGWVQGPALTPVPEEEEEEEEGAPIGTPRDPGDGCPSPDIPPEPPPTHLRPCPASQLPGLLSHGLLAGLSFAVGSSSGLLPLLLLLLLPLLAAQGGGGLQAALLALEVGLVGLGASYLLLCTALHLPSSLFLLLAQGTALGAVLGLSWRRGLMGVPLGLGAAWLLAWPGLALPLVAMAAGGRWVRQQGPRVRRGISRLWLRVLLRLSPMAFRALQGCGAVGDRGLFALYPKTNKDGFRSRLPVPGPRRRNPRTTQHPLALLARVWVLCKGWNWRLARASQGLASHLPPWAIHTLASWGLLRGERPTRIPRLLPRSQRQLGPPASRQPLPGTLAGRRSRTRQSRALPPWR
Serine/threonine-protein kinase PAK 3, sequence (O75914 whole entry): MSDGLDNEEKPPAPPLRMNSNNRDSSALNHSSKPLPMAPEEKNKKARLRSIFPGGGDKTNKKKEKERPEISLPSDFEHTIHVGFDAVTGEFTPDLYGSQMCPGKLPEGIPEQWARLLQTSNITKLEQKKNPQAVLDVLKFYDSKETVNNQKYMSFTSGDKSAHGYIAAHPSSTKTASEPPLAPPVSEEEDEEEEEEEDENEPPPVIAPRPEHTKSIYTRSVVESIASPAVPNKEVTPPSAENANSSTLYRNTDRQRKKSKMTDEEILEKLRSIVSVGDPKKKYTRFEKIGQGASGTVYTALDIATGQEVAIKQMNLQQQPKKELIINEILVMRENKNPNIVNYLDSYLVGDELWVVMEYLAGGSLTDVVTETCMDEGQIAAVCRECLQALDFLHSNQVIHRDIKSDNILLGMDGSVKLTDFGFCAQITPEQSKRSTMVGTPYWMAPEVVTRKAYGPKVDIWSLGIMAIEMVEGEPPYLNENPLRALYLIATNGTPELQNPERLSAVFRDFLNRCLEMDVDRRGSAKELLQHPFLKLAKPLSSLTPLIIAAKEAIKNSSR
Insulin receptor (Mus musculus), sequence (P15208 28-748 limits assumed): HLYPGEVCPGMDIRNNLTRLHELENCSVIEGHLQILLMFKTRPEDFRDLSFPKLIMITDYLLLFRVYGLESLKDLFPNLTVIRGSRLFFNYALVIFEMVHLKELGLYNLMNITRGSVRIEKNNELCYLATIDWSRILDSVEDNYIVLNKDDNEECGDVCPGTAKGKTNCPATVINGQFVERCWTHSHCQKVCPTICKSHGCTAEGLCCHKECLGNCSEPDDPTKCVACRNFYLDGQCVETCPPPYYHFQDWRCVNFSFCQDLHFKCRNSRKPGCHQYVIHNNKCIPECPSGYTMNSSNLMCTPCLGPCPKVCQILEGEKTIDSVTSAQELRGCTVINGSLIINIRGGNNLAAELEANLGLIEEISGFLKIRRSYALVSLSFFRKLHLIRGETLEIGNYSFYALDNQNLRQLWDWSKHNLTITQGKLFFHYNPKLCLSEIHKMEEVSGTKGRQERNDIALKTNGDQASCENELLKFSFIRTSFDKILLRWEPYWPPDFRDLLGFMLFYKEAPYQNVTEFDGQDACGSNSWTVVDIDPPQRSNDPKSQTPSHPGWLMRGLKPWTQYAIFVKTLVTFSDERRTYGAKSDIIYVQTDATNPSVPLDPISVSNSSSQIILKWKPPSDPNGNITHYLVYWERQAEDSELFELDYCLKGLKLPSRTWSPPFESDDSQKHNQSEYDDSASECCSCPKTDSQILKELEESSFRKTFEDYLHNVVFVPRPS
Insulin receptor (Mus musculus), sequence (P15208 753-1372 limits assumed): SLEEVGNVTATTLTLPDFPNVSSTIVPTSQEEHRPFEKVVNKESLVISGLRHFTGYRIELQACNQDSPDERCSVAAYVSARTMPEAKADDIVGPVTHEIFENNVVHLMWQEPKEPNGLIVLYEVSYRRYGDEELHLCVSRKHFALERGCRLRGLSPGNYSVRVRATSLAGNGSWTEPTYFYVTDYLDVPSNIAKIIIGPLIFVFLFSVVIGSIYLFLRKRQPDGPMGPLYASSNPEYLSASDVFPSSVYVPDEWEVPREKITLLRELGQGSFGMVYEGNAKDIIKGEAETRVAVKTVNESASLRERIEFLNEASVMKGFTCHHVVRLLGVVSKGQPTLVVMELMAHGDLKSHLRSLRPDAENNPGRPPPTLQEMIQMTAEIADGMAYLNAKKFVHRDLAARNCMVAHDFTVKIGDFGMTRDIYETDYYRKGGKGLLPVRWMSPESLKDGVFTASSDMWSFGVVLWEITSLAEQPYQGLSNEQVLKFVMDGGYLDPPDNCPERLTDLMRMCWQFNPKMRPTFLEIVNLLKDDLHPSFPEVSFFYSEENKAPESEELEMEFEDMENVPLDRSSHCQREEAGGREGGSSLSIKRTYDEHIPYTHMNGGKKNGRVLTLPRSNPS
Serine/threonine-protein kinase TBK1 (Homo sapiens), sequence (Q9UHD2 whole entry): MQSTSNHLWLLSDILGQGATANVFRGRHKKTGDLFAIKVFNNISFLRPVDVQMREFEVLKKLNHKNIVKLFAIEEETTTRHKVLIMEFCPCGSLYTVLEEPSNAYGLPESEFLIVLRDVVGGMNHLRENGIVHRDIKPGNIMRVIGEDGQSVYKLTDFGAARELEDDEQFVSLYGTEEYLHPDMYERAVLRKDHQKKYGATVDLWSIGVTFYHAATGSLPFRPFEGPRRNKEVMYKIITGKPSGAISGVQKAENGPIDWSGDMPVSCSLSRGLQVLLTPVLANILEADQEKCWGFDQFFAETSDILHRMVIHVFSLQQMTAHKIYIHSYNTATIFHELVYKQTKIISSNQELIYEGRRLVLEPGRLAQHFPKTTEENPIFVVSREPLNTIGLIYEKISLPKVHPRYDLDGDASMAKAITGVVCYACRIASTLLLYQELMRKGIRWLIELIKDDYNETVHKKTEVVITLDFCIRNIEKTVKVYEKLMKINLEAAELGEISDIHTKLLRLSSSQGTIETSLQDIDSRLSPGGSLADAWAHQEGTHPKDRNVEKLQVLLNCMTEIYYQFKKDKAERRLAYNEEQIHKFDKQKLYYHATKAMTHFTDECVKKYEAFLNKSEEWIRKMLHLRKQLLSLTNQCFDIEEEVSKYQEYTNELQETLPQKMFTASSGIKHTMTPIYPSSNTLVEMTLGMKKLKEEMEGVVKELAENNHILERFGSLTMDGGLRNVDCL
Macrophage colony-stimulating factor 1 receptor (Homo sapiens), sequence (P07333 whole entry): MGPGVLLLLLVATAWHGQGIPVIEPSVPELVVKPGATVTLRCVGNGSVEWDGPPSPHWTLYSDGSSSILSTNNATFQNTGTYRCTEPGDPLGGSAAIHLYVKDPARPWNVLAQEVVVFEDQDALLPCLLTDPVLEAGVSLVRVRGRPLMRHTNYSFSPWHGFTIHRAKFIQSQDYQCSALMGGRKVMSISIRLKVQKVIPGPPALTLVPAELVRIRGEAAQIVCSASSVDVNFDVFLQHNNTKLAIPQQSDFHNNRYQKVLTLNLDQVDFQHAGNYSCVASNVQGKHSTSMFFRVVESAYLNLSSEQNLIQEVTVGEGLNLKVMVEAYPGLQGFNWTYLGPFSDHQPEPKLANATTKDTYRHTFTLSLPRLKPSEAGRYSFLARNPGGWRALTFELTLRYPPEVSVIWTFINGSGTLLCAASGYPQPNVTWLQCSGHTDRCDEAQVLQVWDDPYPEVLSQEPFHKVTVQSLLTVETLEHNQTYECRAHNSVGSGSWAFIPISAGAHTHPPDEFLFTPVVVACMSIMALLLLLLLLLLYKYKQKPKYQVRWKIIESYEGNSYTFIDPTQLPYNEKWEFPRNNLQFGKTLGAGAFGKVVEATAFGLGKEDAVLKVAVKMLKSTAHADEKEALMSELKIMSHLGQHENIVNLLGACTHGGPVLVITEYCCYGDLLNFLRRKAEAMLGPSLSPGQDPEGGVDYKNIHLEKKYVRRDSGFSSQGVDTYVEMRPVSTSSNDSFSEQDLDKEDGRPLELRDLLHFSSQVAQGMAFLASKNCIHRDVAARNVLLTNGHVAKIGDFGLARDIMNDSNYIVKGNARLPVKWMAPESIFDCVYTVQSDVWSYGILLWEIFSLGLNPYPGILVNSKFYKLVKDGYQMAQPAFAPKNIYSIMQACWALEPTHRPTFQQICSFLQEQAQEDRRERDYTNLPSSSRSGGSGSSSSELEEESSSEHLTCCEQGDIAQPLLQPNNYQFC

## CCc1cc(Nc2nccc(-c3c(-c4ccc(OC)c(C(=O)Nc5c(F)cccc5F)c4)nc4ccccn34)n2)c(OC)cc1N1CCC(N2CCN(S(C)(=O)=O)CC2)CC1
[1]
  IC50: > 10 µM
[2]
  IC50: 0.103 µM
[3]
  inhibition: inactive
[4]
  inhibition: 4%
[5]
  inhibition: -10%
[6]
  IC50: > 10 µM
[7]
  Activity: 5%
[8]
  IC50: > 10 µM
[9]
  inhibition: 10%
[10]
  inhibition: 24%
[11]
  Activity: Active
[12]
  inhibition: -8%
[13]
  IC50: > 16 µM
[14]
  inhibition (INH): 100%
[15]
  inhibition: 0%
[16]
  IC50: 4.75 µM
[17]
  IC50: > 10 µM
[18]
  inhibition: 1%
[19]
  Activity: Non-Toxic
[20]
  inhibition: 0%
[21]
  inhibition: 18%
[22]
  inhibition: 1%
[23]
  IC50: > 20 µM
[24]
  inhibition at 0.3 µM: 0%
[25]
  IC50: > 10 µM
[26]
  inhibition in vivo at 3 mg/kg: 75%
